≈ marks a conversion by molar mass, not a printed value. Calls of active or inactive are those of the source. No cut-off for these calls is given here. Bounds are passed on as bounds.

Assay [1] deals with Meyerozyma guilliermondii. In words: Antimicrobial activities against Candida guilliermondii by broth microdilution method. The format is functional. A digest of the protocol:
(§1)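 Test compounds were dissolved in DMSO and serially diluted in Mueller-Hinton broth over 250 to 3.9 µg/mL. Broth microdilution followed NCCLS guidelines. MIC was the lowest concentration showing no microbial growth compared with a compound-free control.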

Another assay concerns Pichia kudriavzevii. The experiment in a line: Antimicrobial activities against Candida krusei by broth microdilution method. The format is functional. A digest of the protocol: as §1
(In broth dilution the organism is exposed to a series of concentrations in liquid medium.)

Another assay has as its system Nakaseomyces glabratus. In words: Antimicrobial activities against Candida glabrata by broth microdilution method. The format is functional. The method, boiled down:
as §1

The next assay deals with Candida tropicalis. The experiment in a line: Antimicrobial activities against Candida tropicalis by broth microdilution method. The format is functional. The method, boiled down:
as §1

Another assay has as its system Candida albicans. In words: Antimicrobial activities against Candida albicans CIP 3153A by broth microdilution method. The format is functional. A digest of the protocol: as §1
In assay [2] the test system is Staphylococcus aureus. The experiment in a line: Antimicrobial activities against Staphylococcus aureus ATCC 25923 by broth microdilution method. The format is functional. A digest of the protocol: as §1
Another assay relates to Escherichia coli. In words: Antimicrobial activities against Escherichia coli ATCC 25922 by broth microdilution method. The format is functional. A digest of the protocol:
as §1

The next assay concerns Pseudomonas aeruginosa. In words: Antimicrobial activities against Pseudomonas aeruginosa ATCC 27853 by broth microdilution method. The format is functional. The method, boiled down: as §1
Assay [3] relates to Staphylococcus aureus. In words: Antimicrobial activities against Staphylococcus aureus ATCC 25923 by […]. The format is functional, organism-based.

In general, MIC refers to the lowest concentration found to suppress growth. Lower therefore signals inhibition by little substance. Turning to `C=C[C@@]1(C)CC(=O)[C@@H]2[C@@]3(C)[C@@H](OC(C)=O)CCC(C)(C)[C@@H]3[C@H](OC(C)=O)C[C@@]2(C)O1` (relative stereo) [PLECTRORNATIN C], the minimum inhibitory concentration (MIC) in assay [1] is 62.5 µg/mL (≈ 149 µM); against Pichia kudriavzevii it was 62.5 µg/mL (≈ 149 µM); in the assay on Nakaseomyces glabratus, 62.5 µg/mL (≈ 149 µM); in the assay with Candida tropicalis, 62.5 µg/mL (≈ 149 µM); against Candida albicans, 62.5 µg/mL (≈ 149 µM); in the assay on Staphylococcus aureus [2], not below 125 µg/mL. Moreover, the minimum inhibitory concentration (MIC) in the assay on Escherichia coli and in the assay with Pseudomonas aeruginosa was not below 125 µg/mL each time.
`COC(=O)/C=C(\C)C[C@@H](OC(C)=O)[C@@]1(C)[C@H](C)CC[C@@]2(C)C(C)=CC(=O)C[C@H]12` [PLECTRORNATIN A]: the MIC in [1] is 62.5 µg/mL (≈ 160 µM); with Pichia kudriavzevii, 62.5 µg/mL (≈ 160 µM); against Nakaseomyces glabratus, 62.5 µg/mL (≈ 160 µM); in the assay with Candida tropicalis it was 62.5 µg/mL (≈ 160 µM); with Candida albicans, 62.5 µg/mL (≈ 160 µM); against Staphylococcus aureus [2], not below 125 µg/mL. Also, the MIC against Escherichia coli and with Pseudomonas aeruginosa was not below 125 µg/mL each time.
`C=C[C@@]1(C)CC(=O)[C@@H]2[C@@]3(C)[C@@H](O)CCC(C)(C)[C@@H]3[C@H](OC(C)=O)C[C@@]2(C)O1` (relative stereo): the result in the assay with Staphylococcus aureus [3] was Active.

The record behind these values is ChEMBL document CHEMBL1150649, “Neoclerodane and labdane diterpenoids from Plectranthus ornatus” (2002).
